Columns and labels:
[1] = target: T1, Son of sevenless homolog 1 (Homo sapiens, UniProt Q07889); test: Activation of human recombinant N-terminal His6-tagged SOS1 (564 to 1049 residues) expressed in BL21-RIL Escherichia coli assessed as SOS1-RAS complex formation by measuring exchange of GTP to BODIPY-GDP measured every 3 secs for 30 mins by nucleotide exchange assay
T1 sequence (Q07889 whole entry): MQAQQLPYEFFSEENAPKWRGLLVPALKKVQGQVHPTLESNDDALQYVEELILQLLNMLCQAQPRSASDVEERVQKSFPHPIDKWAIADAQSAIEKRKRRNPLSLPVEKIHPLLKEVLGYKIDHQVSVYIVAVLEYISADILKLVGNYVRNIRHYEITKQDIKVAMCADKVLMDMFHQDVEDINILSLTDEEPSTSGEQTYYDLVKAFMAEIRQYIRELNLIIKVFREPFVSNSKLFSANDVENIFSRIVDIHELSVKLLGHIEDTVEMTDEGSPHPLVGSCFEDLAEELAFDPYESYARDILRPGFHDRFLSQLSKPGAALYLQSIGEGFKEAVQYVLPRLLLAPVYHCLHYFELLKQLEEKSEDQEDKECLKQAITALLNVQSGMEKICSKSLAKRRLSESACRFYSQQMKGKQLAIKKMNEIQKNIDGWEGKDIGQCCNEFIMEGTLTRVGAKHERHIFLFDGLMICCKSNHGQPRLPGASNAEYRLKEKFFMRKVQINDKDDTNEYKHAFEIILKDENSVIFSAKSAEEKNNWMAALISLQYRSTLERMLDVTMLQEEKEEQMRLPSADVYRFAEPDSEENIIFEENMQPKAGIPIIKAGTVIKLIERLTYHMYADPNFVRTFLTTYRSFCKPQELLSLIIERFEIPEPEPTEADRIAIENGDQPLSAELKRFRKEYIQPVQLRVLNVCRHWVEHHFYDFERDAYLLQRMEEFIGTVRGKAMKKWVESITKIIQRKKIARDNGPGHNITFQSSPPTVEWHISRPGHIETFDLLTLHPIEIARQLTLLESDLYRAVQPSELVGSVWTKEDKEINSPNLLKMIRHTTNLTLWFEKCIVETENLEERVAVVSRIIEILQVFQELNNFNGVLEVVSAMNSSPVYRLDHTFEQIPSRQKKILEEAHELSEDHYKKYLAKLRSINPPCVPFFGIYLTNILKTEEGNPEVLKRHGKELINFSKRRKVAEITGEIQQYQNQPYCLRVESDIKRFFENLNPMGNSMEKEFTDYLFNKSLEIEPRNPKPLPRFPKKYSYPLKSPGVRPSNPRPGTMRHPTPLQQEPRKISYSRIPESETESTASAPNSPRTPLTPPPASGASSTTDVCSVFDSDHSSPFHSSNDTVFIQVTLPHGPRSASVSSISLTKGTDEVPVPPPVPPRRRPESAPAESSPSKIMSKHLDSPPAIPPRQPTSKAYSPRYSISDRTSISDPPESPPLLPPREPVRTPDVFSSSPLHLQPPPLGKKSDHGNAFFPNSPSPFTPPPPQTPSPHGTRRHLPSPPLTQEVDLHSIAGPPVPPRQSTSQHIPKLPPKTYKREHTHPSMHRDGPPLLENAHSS

[2] = target: T2, Son of sevenless homolog 1 (Homo sapiens) (UniProt Q07889); test: Activation of human recombinant N-terminal His6-tagged SOS1 (564 to 1049 residues) expressed in BL21-RIL Escherichia coli assessed as SOS1-RAS complex formation by measuring exchange of GTP to BODIPY-GDP measured every 3 secs for 30 mins by nucleotide exchange assay relative to control; design: concentration or dose not given beside the values
T2 sequence (whole entry): T1 sequence (Q07889 whole entry)

[3] = target: T1, Son of sevenless homolog 1; test: Binding affinity to human recombinant N-terminal His6-tagged SOS1 (564 to 1049 residues) expressed in BL21-RIL Escherichia coli by fluorescent probe S1 based fluorescence polarization anisotrophy saturation binding assay
Method in brief: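 SOS1cat (aa 564–1049) was titrated in a 12-point, 2-fold series from 10 μM top against 50 nM fluorescein-labeled probe. Buffer was 20 mM Tris-HCl pH 7.5, 50 mM NaCl, 1 mM magnesium chloride, with 20 min at room temperature in the dark. Anisotropy was read and Kd reported as mean ± SD of at least three independent experiments.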

[4] = target: T1, Son of sevenless homolog 1; test: Binding affinity to human recombinant N-terminal His6-tagged SOS1 (564 to 1049 residues) expressed in BL21-RIL Escherichia coli by fluorescent probe S2 based fluorescence polarization anisotrophy saturation binding assay

Structure (SMILES) | EC50 [1] | Activity [2] | Kd [3] | Kd [4]
Cc1cc2nc(N3CCC(N)CC3)n(Cc3ccc(F)c(Cl)c3)c2cc1C | 6600 nM | 114% | – | –
Cc1cc2nc(C3CCNCC3)n(Cc3ccc(F)c(Cl)c3)c2cc1C | 5600 nM | 128% | – | –
Cc1cc(Cn2c(N3CCNCC3)nc3c(-c4ccc(C(F)(F)F)cc4)cc(Cl)cc32)cc(C)c1F | – | – | 1050 nM | –
Cc1cc2nc(NCCN)n(Cc3ccc(F)c(Cl)c3)c2cc1C | 1900 nM | 114% | – | –
Cc1cc(Cn2c(N3CCNCC3)nc3c(-c4ccccc4CO)cc(Cl)cc32)cc(C)c1F | – | – | – | 140 nM
Fc1ccc(Cn2c(N3CCNCC3)nc3ccc(C4CC4)cc32)cc1Cl | 24300 nM | 65% | – | –
Cc1cc(Cn2c(N3CCNCC3)nc3c(C4=CCNCC4)cc(Cl)cc32)cc(C)c1F | – | – | 250 nM | –
Cc1cc(Cn2c(N3CCNCC3)nc3c(-c4cccnc4)cc(Cl)cc32)cc(C)c1F | – | – | 330 nM | –
Cc1ccc(Cn2c(N3CCNCC3)nc3cc(C)c(C)cc32)cc1 | 36600 nM | 93% | – | –
Cc1cc2nc(N3CCNCC3)n(Cc3ccccc3)c2cc1C | 8600 nM | 122% | – | –
Cc1cc(Cn2c(N3CCNCC3)nc3c(N4CCC(N)CC4)cc(Cl)cc32)cc(C)c1F | – | – | 240 nM | –
Cc1cc(Cn2c(N3CCNCC3)nc3c(-c4cn[nH]c4)cc(Cl)cc32)cc(C)c1F | – | – | – | 180 nM
Cc1cc2nc(N3CCN(C)CC3)n(Cc3ccc(F)c(Cl)c3)c2cc1C | 26000 nM | 143% | – | –
Cc1cc2c(cc1C)N(Cc1ccccc1)C1=NCCCN12 | 23200 nM | 64% | – | –
Cc1cc(Cn2c(N3CCNCC3)nc3c(-c4cccc(C(F)(F)F)c4)cc(Cl)cc32)cc(C)c1F | – | – | 670 nM | –
Cc1cc2nc(NC3CCNCC3)n(Cc3ccc(F)c(Cl)c3)c2cc1C | 37100 nM | 129% | – | –
Fc1ccc(Cn2c(N3CCNCC3)nc3ccc(Br)cc32)cc1Cl | 1300 nM | 115% | – | –
Cc1cc2nc(N3CCNCC3)n(Cc3ccc(F)c(F)c3)c2cc1C | 5900 nM | 183% | – | –
Cc1cc(Cn2c(N3CCNCC3)nc3c(-c4ccccc4)cc(Cl)cc32)cc(C)c1F | – | – | 270 nM | –
Cc1cc(Cn2c(N3CCNCC3)nc3c(N4CCC[C@@H]4CN)cc(Cl)cc32)cc(C)c1F | – | – | – | 240 nM
Cc1cc(Cn2c(N3CCNCC3)nc3c(-c4ccccc4C4CCC4)cc(Cl)cc32)cc(C)c1F | – | – | 440 nM | –
Cc1cc2ncn(Cc3ccc(F)c(Cl)c3)c2cc1C | > 100000 nM | – | – | –
Cc1cc2nc(N3CCNCC3)n(Cc3ccc(C(F)(F)F)cc3)c2cc1C | 19600 nM | 148% | – | –
Cc1cc(Cn2c(N3CCNCC3)nc3c(-c4c(C)cccc4C)cc(Cl)cc32)cc(C)c1F | – | – | – | 300 nM
Cc1ccccc1-c1cc(Cl)cc2c1nc(N1CCNCC1)n2Cc1cc(C)c(F)c(C)c1 | – | – | – | 210 nM
Cc1cc(Cn2c(N3CCNCC3)nc3c(-c4cncnc4)cc(Cl)cc32)cc(C)c1F | – | – | – | 350 nM

Reference: ChEMBL document CHEMBL4196202, “Discovery and Structure-Based Optimization of Benzimidazole-Derived Activators of SOS1-Mediated Nucleotide Exchange on RAS” (J Med Chem, 2018)
